In one data set the test system is mice (immobility in FST). The data set is described as follows: Forced swimming test. In kind it is in vivo, Kunming mice. Particulars: for Antidepressant activity in FST, significance compared with the control group: mice, 40 mg kg^-1; for Relationship between dose and antidepressant activity in FST: mice, 10, 20 and 40 mg kg^-1 (Fig. 3). In outline: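 Kunming mice (18–22 g) with free access to food and water; test compound in 0.5% methylcellulose or DMSO, given by intraperitoneal or subcutaneous injection at 40 mg kg−1; fluoxetine as positive control; test time 0.5 h. Read-out is immobility duration (s) and DID (%), compared with the control group by one-way ANOVA. A dose series of 10, 20 and 40 mg kg−1 was also run.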

For another data set, the target named is T1, 5-HT1A receptor (Homo sapiens, UniProt P08908).
T1 sequence (P08908 1-422): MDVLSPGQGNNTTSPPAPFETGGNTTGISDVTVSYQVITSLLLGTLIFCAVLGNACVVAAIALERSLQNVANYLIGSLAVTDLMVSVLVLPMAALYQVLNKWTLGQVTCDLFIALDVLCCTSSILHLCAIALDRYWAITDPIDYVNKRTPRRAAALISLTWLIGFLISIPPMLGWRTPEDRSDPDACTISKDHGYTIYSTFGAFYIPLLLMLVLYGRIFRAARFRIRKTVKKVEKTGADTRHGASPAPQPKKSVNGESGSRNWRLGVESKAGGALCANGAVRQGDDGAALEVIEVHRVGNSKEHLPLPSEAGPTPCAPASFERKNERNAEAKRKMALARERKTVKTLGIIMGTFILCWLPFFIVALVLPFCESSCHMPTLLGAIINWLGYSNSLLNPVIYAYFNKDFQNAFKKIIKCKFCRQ
The data set is described as follows: biochemical.

A further data set has as its system mice (immobility in TST). Description: Tail suspension test. In kind it is in vivo. Particulars: 40 mg kg^-1, n = 8 (Fig. 4). The method in brief: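 Tail suspension test in Kunming mice (18–22 g), used as a second behavioural-despair model to confirm FST findings. Test compound at 40 mg kg−1 in 0.5% methylcellulose or DMSO, injected intraperitoneally or subcutaneously; fluoxetine at the same dose as positive control. Groups compared with control by one-way ANOVA.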

Data set [1] deals with 5-HT concentration in the mice brain. The data set is described as follows: Determination of brain 5-HT concentration by ELISA. Type of data set: in vivo. Particulars: 40 mg kg^-1, 1 h after administration, n = 8 (Fig. 5). In general terms: In an ELISA, binding on a coated surface is turned into a signal by an enzyme label.
Data set [2] concerns spontaneous locomotor activity of mice. Description: Open-field test. In kind it is in vivo. The conditions noted are these: 40 mg kg^-1, administered 1 h before the test, n = 8 (Fig. 6). The method in brief: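 Kunming mice given test compound at 40 mg kg−1 (0.5% methylcellulose or DMSO vehicle; intraperitoneal or subcutaneous) 1 h before placement in a novel open field. Spontaneous activity is counted as line crossings (locomotion), rearing (standing on hind legs) and grooming. n = 8 per group, values as mean ± SEM.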

Experimental findings from PMC9056355 (RSC Advances, 2020) are described below.

Turning to `O=C1CCc2ccc(OCc3nnc(SCc4ccc(F)cc4)o3)cc2N1` [Compound 5f, 7-((5-((4-Fluorobenzyl)thio)-1,3,4-oxadiazol-2-yl)methoxy)-3,4-dihydroquinolin-2(1H)-one], in the data set on mice (immobility in FST), the “Antidepressant activity in FST, significance compared with the control group” value is on record as “significant”.

What is called Ki is the dissociation constant of the complex between target and ligand, obtained from inhibition or displacement. On 5-HT1A receptor, `O=C1CCc2ccc(OCc3nnc(SCc4ccc(Cl)cc4)o3)cc2N1` [Compound 5g, 7-((5-((4-Chlorobenzyl)thio)-1,3,4-oxadiazol-2-yl)methoxy)-3,4-dihydroquinolin-2(1H)-one] registered an inhibition constant (Ki) of 1.77 ± 0.14 nM.

Regarding `O=C1CCc2ccc(OCc3nnc(SCc4ccc(C(F)(F)F)cc4)o3)cc2N1` [Compound 5h, 7-((5-((4-Trifluoromethylbenzyl)thio)-1,3,4-oxadiazol-2-yl)methoxy)-3,4-dihydroquinolin-2(1H)-one], affinity on 5-HT1A receptor was put at a Ki of 2.73 ± 0.22 nM.

With `CC(=O)Nc1cccc(OCc2nnc(SCc3ccccc3Cl)o2)c1` [Compound 10e, N-(3-((5-((2-Chlorobenzyl)thio)-1,3,4-oxadiazol-2-yl)methoxy)phenyl)acetamide], the “Antidepressant activity in FST, significance compared with the control group” value in the data set with mice (immobility in FST) is “high significant”. Besides, on 5-HT1A receptor, affinity was put at a Ki of 2.01 ± 0.18 nM.

For the compound `CC(=O)Nc1cccc(OCc2nnc(SCc3cccc(Cl)c3)o2)c1` [Compound 10f, N-(3-((5-((3-Chlorobenzyl)thio)-1,3,4-oxadiazol-2-yl)methoxy)phenyl)acetamide], the “Antidepressant activity in FST, significance compared with the control group” value in the data set with mice (immobility in FST) is on record as “significant”.

For the compound `CC(=O)Nc1cccc(OCc2nnc(SCc3ccc(Cl)cc3)o2)c1` [Compound 10g, N-(3-((5-((4-Chlorobenzyl)thio)-1,3,4-oxadiazol-2-yl)methoxy)phenyl)acetamide], in the data set on mice (immobility in FST), the “Antidepressant activity in FST, significance compared with the control group” value is reported as “high significant”; the “Relationship between dose and antidepressant activity in FST” value was “as the dose increases, the antidepressant activity increases”. Also, the “Antidepressant activity in TST” value in the data set with mice (immobility in TST) is given as “highly significant”. The “Effect on brain 5-HT concentration” value in data set [1] is reported as “significantly (p < 0.05) increased the 5-HT concentration”. For the same compound, the “Exploratory activity in open-field test (crossing, rearing, grooming)” value in data set [2] is “no significant difference”. This compound also registered a Ki at 5-HT1A receptor of 1.68 ± 0.13 nM.

With `CC(=O)Nc1cccc(OCc2nnc(SCc3ccc(C(F)(F)F)cc3)o2)c1` [Compound 10j, N-(3-((5-((4-Trifluoromethylbenzyl)thio)-1,3,4-oxadiazol-2-yl)methoxy)phenyl)acetamide], the “Antidepressant activity in FST, significance compared with the control group” value in the data set with mice (immobility in FST) was “high significant”. Moreover, the Ki on 5-HT1A receptor was found to be 4.14 ± 0.16 nM.

`CC(=O)Nc1cccc(OCc2nnc(SCc3ccc(C)cc3)o2)c1` [Compound 10m, N-(3-((5-((4-Methylbenzyl)thio)-1,3,4-oxadiazol-2-yl)methoxy)phenyl)acetamide]: the “Antidepressant activity in FST, significance compared with the control group” value in the data set with mice (immobility in FST) is “significant”.

In the case of `CNCCC(Oc1ccc(C(F)(F)F)cc1)c1ccccc1` (centres unmarked) [Fluoxetine, reference compound], the “Relationship between dose and antidepressant activity in FST” value in the data set on mice (immobility in FST) was “as the dose increases, the antidepressant activity increases”. Besides, the “Effect on brain 5-HT concentration” value in data set [1] is “significantly (p < 0.05) increased the 5-HT concentration”.
